167 variants from the RNAGym collection of RNA variant scans (doi:10.1126/science.aae0568) can be followed below.

B1: tRNA (parent)
chain: GUUCCGUUGGCGUAAUGGUAACGCGUCUCCCUCCUAAGGAGAAGACUGCGGGUUCGAGUCCCGUACGGAACG

Variants at the floor of the assay were thinned out. Bounds are passed on as bounds.

Variants of B1 are the subject of this series. Nature of the series: yeast fitness relative to wild type (ratio to wild type); higher = fitter; tRNA-Arg(CCU), competitive growth, 37 C, YPD. The gist of the method: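 Changes in genotype frequencies gave Darwinian fitness relative to wild type. Frequencies were read by 100-nucleotide paired-end sequencing of gene amplicons before and after pooled Saccharomyces cerevisiae strains, carrying tRNA-Arg(CCU) gene variants at the native locus, were competed in YPD at 37°C for 24 hours in six replicates. A genotype was kept only with ≥ 100 starting reads, and estimates < 0.5 were set to 0.5.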
A14C U26A C34U G50U C55G: the yeast fitness was at most 0.5. Next, C24G A42C A70U: 0.616; C22A G25C C62A: 0.559; C22G C31G A57U: at most 0.5. Next, C33U A40U: 0.616; C33G A69C: 0.742. Next, C22G A43C A45U G52A: at most 0.5.

As for C29G U32C, the yeast fitness turned out to be 0.563. Next, C5G U26C G44A A70U: 0.546; A20U G51A: 0.811. The value for G6A C30U C33U C46U was at most 0.5; that for A21U C34U A42U U64A G68U was 0.659; that for A45G U53G was 0.586.

Take G12C G58A A65U: the yeast fitness came to 0.72. Turning to C34A G39A, the yeast fitness worked out at 0.734.

Turning to A21G C27G G67A, the yeast fitness was at most 0.5.

Regarding C11A A20U C33U C34U G48A C66U, the yeast fitness is 0.557. Next, U2A C31U U35C A45U: at most 0.5; G17A U26C C61U A65G G67A: at most 0.5. As to C11G C24U C34G, the yeast fitness was at most 0.5.

As for A21U C31G C33G C60A, the yeast fitness was 0.543. As to C4U C29U C30G, the yeast fitness was at most 0.5. Next, G17A C24A C30U G41A A45C G58C: at most 0.5; U7A G10A C33A A36C G67C: at most 0.5; G25A C33A A40G: 0.544. Next, U13C A36C C61A: 0.651.

On to A37U U47C U53G C62U, for which the yeast fitness is at most 0.5. Next, U35C A36U: 0.603; A20U A37C: 0.723; C5U G17C U26G G67A: 0.565. Take G9A G68C: the yeast fitness is 0.857. Next, A21U C33U C49A C55U: at most 0.5; A36U A43C: 0.569; G50A C55A C66A: 0.543.

On to C33A G58C U64G, for which the yeast fitness came out at 0.564. The value for A42C A43C C60G C61G C62U was at most 0.5. Take A14G C22G U35G A40C A70U: the yeast fitness is at most 0.5. Next, U8G U13G A37U G63C: at most 0.5; U19C C29U A57C G68C: at most 0.5. On to G18A G39A A40C A70U, for which the yeast fitness is at most 0.5.

Take U13A A37U G68A: the yeast fitness is 0.637. Next, C31U U32G C33G: 0.591. Next, G6C G23C C24A: 0.585; C29A C30A G58A: at most 0.5; U2A C24A A45G: 0.568.

U7C C24A G67A: the yeast fitness was at most 0.5.

For C5A G10C U26C, the yeast fitness was 0.518.

Turning to A43G A65G, the yeast fitness was 1.08. The value for U3A C4G U8A G50A A57C A70U was 0.548; that for C11U G48A C55A G58C was at most 0.5; that for C27G C31U A65U A70U was at most 0.5. Next, A21G C34A C55A A69C: 0.565; C29A A37U C49A: at most 0.5. The value for C4G A14C was 0.568. On to A20G U26A C61G A65C, for which the yeast fitness amounted to 0.518. The value for G41A G68C was 0.775; that for C30U C55G A69C was at most 0.5. Next, G10A C22U A70U: at most 0.5. The value for C34A C49A C60G A65C was at most 0.5.

In the case of U19C C31U G56A, the yeast fitness was 0.954.

For the variant C33G G39C A69C, the yeast fitness is at most 0.5.

For the variant G9A A15G A20U U28C A45U, the yeast fitness is at most 0.5. The value for A14G C24U was 0.784; that for U2G U26C C49U C55A was at most 0.5.

With G25C C33A A57U, the yeast fitness turned out to be 0.718. For U3A C22G C29U, the yeast fitness amounted to 0.55. Next, C4U C27G A45C C55U C66A: at most 0.5. Next, C4U G12C U64C: 0.696. For U8C A42G C55A, the yeast fitness is at most 0.5.

Consider G10A A20U C30U G56A A65G C66A G68C, for which the yeast fitness is at most 0.5. The value for A45C G58U was 0.675; that for C11U G25A A43G G51C C55G was 0.695.

On to A20C A45G, for which the yeast fitness was determined as 0.853.

On to U2A C4G C5G G25A C30G C34A C49G, for which the yeast fitness is at most 0.5. Next, G58A G63A: 0.954.

Take U7A U8A G10C C27G C34G: the yeast fitness was 0.564. The value for G9A U16C U19G C27A C33U U53C A65U C66U was at most 0.5; that for C22U A36G C55A was at most 0.5; that for C62G G68C was 0.592.

Consider C5G G6C G67A, for which the yeast fitness is at most 0.5. Next, G9C A15C U35C U59A G63A: at most 0.5; C27U A37G: 0.899; A20C A40G G52C: at most 0.5. Next, C24U C61U A70C: 0.714.

Turning to U7G U59G A69C, the yeast fitness is at most 0.5.

Turning to U3C G18C C31G U59A G67A, the yeast fitness was at most 0.5. The value for A36G A69C was 1.05; that for C11G C27A G38A C55G was at most 0.5. The value for A20C G23C C27A was 0.574; that for U2C U8G C11U C24U A37U C66A was at most 0.5.

Turning to A45G C66U, the yeast fitness came to 0.952.

In the case of G9A A65G A70G, the yeast fitness amounted to 0.595. Consider G12A C24G G38A A40C A43C C46U G68C A69U, for which the yeast fitness was at most 0.5.

As for U16C C27A, the yeast fitness was 0.963. The value for C62A G67C was 0.81. Consider G12A C31A U32C U53C C60G, for which the yeast fitness is at most 0.5. As to U3G C49G C60G C62G G63A, the yeast fitness is at most 0.5.

Regarding A15U C33G, the yeast fitness amounted to 0.551. The value for C11G C22U U53C was at most 0.5. In the case of G12A A40U, the yeast fitness came to 1. The value for A15U U53G A57C A69U was 0.625; that for U3A C5G C46G U53A was 0.527; that for G9C U13A G25A A40C A57C C61A G67A was 0.553. The value for C27G C30G C31U U54C was at most 0.5; that for G9U C24G A45C was at most 0.5; that for C33G A40U G48C C60G was at most 0.5. The value for U3G C49G was 0.809; that for C4G G12A A43U A45C G67C was at most 0.5. Take C24A C27U C29G G44C U59C G67A: the yeast fitness was at most 0.5. The value for C4A U8C U19A C27U G38C C55U was at most 0.5. The value for U8C C27G C30G C46U C49G was at most 0.5.

Take A45C G50A: the yeast fitness was found to be 0.969. The value for U16A A37U C62A was at most 0.5. As for A14U G17A C22U G63C, the yeast fitness is at most 0.5. C27A C33G: the yeast fitness was 0.711. Next, U13C C49G C62U: 0.533; G6C A14G U16C A42U G52U: at most 0.5.

Consider G6C G12A G51A, for which the yeast fitness was 0.538.

For the variant U2G A14C A69C, the yeast fitness was at most 0.5.

As to G6A A37C A65C A70C, the yeast fitness is at most 0.5.

As to U28A A40U A69U, the yeast fitness is 0.769. The value for C5A U7C C31U was 0.605; that for C4G G23C G56C was at most 0.5.

Take U54A C55U: the yeast fitness amounted to 0.615.

On to U7C G56U A65U G68C, for which the yeast fitness was at most 0.5. Turning to C5U A14C U35C, the yeast fitness was at most 0.5. The value for C24A U35G A65C was at most 0.5. Consider G10C G56A, for which the yeast fitness came out at 0.596. Next, C5G U13C C46U: 0.547; U19C C29A U32G G58A A69G: at most 0.5; A21C C30A A43G C61U: at most 0.5. The value for G38A A42U U54A was at most 0.5; that for C11G C62U was 0.579; that for U35G A43G C46U was 0.702. Next, C31G A42G A65U G67C: at most 0.5. Turning to G39A C49A G52A G63A A70C, the yeast fitness was at most 0.5. The value for C27U U32A A69U was 0.774; that for A36C C49U was 0.557. The value for C11U G41C was 0.852. For the variant U2A A15C G58C, the yeast fitness is at most 0.5. The value for A14G C22U C34U C55A was 0.583; that for A43U U47G U53G was 0.519. The value for C11U C31U U59A was at most 0.5. Consider U7C U8C U26G, for which the yeast fitness is at most 0.5. Turning to U19G G38C A70U, the yeast fitness came to 0.501. The value for C5A A20G was 0.933. Next, U28A G48A C60G: at most 0.5. The value for C4G C5U C22G was at most 0.5; that for C11G C22U G63C was at most 0.5. Take U13A G41A U64C A70G: the yeast fitness was at most 0.5. The value for U16A A20U was 0.855. The value for A20U A45G C46U was 0.836.

As for C46A C61G A69C, the yeast fitness was 0.501. The value for A20G A42G U59C was 0.634. Take G9A A20G G38A C62U: the yeast fitness was determined as 0.676. The value for A14U A45C was 0.653; that for G6A A21G A43U A70G was at most 0.5; that for C4U U26A C31G was 0.603. Consider A36C A65C, for which the yeast fitness was 0.601. The value for G10A G25A G41C U54G C61U was 0.551; that for C4A C31G G51C was 0.524.

As to C24A U26G A43C, the yeast fitness was 0.516.

On to C27U C60U C66U, for which the yeast fitness worked out at 0.695. The value for U2C G39A was 0.884; that for C29G U47A was 0.561. Next, U8C U19A A37G: 0.559. Next, C4A U64C: 0.923.
